The source of these data is ChEMBL document CHEMBL1833914, “Smardaesidins A-G, isopimarane and 20-nor-isopimarane diterpenoids from Smardaea sp., a fungal endophyte of the moss Ceratodon purpureus” (J Nat Prod, 2011).

Test [1] concerns MCF7. Put plainly: Cytotoxicity against human MCF7 cells after 72 hrs by Alamar blue assay. The test is classed as functional, cell-based. Particulars: MCF7, 72 h.
The test system of test [2] is NCI-H460. Put plainly: Cytotoxicity against human NCI-H460 cells after 72 hrs by Alamar blue assay. Particulars: NCI-H460, 72 h. The test is classed as functional, cell-based. (In general: Resazurin is reduced to fluorescent resorufin, in cell work by metabolically active cells.)
A further test deals with MIA PaCa-2. Put plainly: Cytotoxicity against human MIAPaCa2 cells after 72 hrs by Alamar blue assay. It is filed as functional, cell-based. Particulars: MIA PaCa-2, 72 h.
For test [3], the system named is SF-268. In words: Cytotoxicity against human SF268 cells after 72 hrs by Alamar blue assay. The settings on record: SF-268, 72 h. The test is classed as functional, cell-based.
The next test has as its system WI-38. In words: Cytotoxicity against human WI38 cells after 72 hrs by Alamar blue assay. The test is classed as cell-based. The settings on record: WI-38, 72 h.
Test [4] has as its system MDA-MB-231. Put plainly: Cytotoxicity against human MDA-MB-231 cells after 72 hrs by Alamar blue assay. It is filed as functional, cell-based. Particulars: MDA-MB-231, 72 h.
A further test deals with PC-3. In words: Cytotoxicity against human PC3 cells after 72 hrs by Alamar blue assay. The test is classed as functional, cell-based. Particulars: PC-3, 72 h.
The test system of another test is PC-3M. Put plainly: Cytotoxicity against human PC3M cells at 10 uM after 72 hrs by Alamar blue assay. It is filed as functional, cell-based.
Test [5] relates to SF-268. In words: Cytotoxicity against human SF268 cells at 10 uM after 72 hrs by Alamar blue assay. It is filed as functional, cell-based.
Test [6] in a line: Cytotoxicity against human PC3M cells after 72 hrs by Alamar blue assay. It is filed as functional, cell-based. The settings on record: PC-3M.
Test [7] relates to MCF7. Put plainly: Cytotoxicity against human MCF7 cells at 10 uM after 72 hrs by Alamar blue assay. It is filed as functional, cell-based.
The subject of test [8] is MDA-MB-231. Put plainly: Inhibition of human MDA-MB-231 cell migration at 5 uM after 40 hrs by wound-healing assay. The test is classed as functional, cell-based. In a few lines: (§1)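 Wound-healing assay: MDA-MB-231 cells grown in DMEM/Ham's F-12 with 10% FBS and gentamicin (50 μg/mL) at 37 °C, 5% CO2. Cells seeded at 150 000/well and grown 24 h to >90% confluent monolayer. Monolayer scratched with toothpick, washed with PBS, fresh medium added, compound in DMSO added in duplicate, 40 h. LY294002 7.5 μM positive control. Wound area measured by ImageJ from three photos per well.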

Test [9] deals with MDA-MB-231. In words: Cytotoxicity against human MDA-MB-231 cells at 10 uM after 72 hrs by Alamar blue assay. It is filed as functional, cell-based.
The subject of test [10] is NCI-H460. Put plainly: Cytotoxicity against human NCI-H460 cells at 10 uM after 72 hrs by Alamar blue assay. The test is classed as functional, cell-based.
Test [11] deals with MDA-MB-231. In words: Antiproliferative activity against human MDA-MB-231 cells after 72 hrs by Alamar blue assay. The test is classed as functional, cell-based. The settings on record: MDA-MB-231, 72 h. In a few lines:
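alamarBlue proliferation/survival read-out in MDA-MB-231 after 72 h exposure. Reagent added to 10% final, 4 h incubation, fluorescence at ex 560/em 590 nm as percent of DMSO vehicle; IC50 and IC25 reported as mean ± error.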

Test [12] has as its system MDA-MB-231. In words: Inhibition of human MDA-MB-231 cell migration after 40 hrs by wound-healing assay. The test is classed as functional, cell-based. Particulars: MDA-MB-231, 40 h. Summed up:
as §1

Test [13] deals with MDA-MB-231. Put plainly: Inhibition of human MDA-MB-231 cell migration at 2 uM after 40 hrs by wound-healing assay. The test is classed as functional, cell-based. In a few lines:
as §1

The source made the active and inactive calls. The calls are words filed in the database; no cut-off is given here.

A word on the IC50: it is the concentration that gives 50% inhibition. A lower IC50 goes with inhibition by little substance. In the case of `COc1cccc2c1C(=O)c1c(O)c3c(c(O)c1C2=O)C[C@@](O)(C(=O)CO)C[C@@H]3O[C@H]1C[C@H](N)[C@H](O)[C@H](C)O1` [DOXORUBICIN], the IC50 in the test with MCF7 [1] is 400 nM; with NCI-H460 [2], 300 nM; in the test with MIA PaCa-2, 300 nM; in the test on SF-268 [3], 600 nM; with WI-38, 800 nM; with MDA-MB-231 [4], 500 nM. Also, in the test on PC-3, the IC50 was 300 nM.

A word on the IC25: it is the concentration at which the effect reaches the 25% level. On to `C=C[C@]1(C)C=C2C(=O)[C@@]3(O)OC(=O)[C@@]4(CCCC(C)(C)[C@H]34)[C@@]2(O)[C@H](O)C1` [SPHAEROPSIDIN D], for which the outcome in the test with PC-3M, in the test with SF-268 [5], with MCF7 [7], in the test on MDA-MB-231 [9] and with NCI-H460 [10] was Active. The concentration for half-maximal inhibition (IC50) in the test on MCF7 [1] was more than 10000 nM; in test [6] it was more than 10000 nM; in the test with NCI-H460 [2], more than 10000 nM; with MIA PaCa-2, 9000 nM; in the test with SF-268 [3], 7500 nM; with WI-38, more than 10000 nM. Also, the IC50 was more than 5000 nM in the test with MDA-MB-231 [11], 3700 nM in the test with MDA-MB-231 [4], 4800 nM with MDA-MB-231 [12] and 9600 nM in the test with PC-3. The inhibition entry in the test with MDA-MB-231 [8] was “Active”. The same molecule came in with an IC25 in the test with MDA-MB-231 [11] of more than 5000 nM.

On to `C=C[C@]1(C)C=C2C(=O)[C@@]3(OC(C)=O)OC(=O)[C@@]4(CCCC(C)(C)[C@H]34)[C@@]2(O)CC1`, for which the result in the test with PC-3M, in the test on SF-268 [5], in the test with MCF7 [7], with MDA-MB-231 [9] and with NCI-H460 [10] was Active. The IC50 in the test on MCF7 [1] came out at 2000 nM; in test [6], 2700 nM; with NCI-H460 [2] it was 2800 nM; with SF-268 [3] it was 4900 nM; in the test with MDA-MB-231 [4], 2500 nM.

As for `C=C[C@]1(C)C=C2C(=O)[C@@]3(O)OC(=O)[C@@]4(CCCC(C)(C)[C@H]34)[C@@]2(O)CC1` [SPHAEROPSIDIN A], the result with PC-3M, in the test on SF-268 [5], with MCF7 [7], in the test on MDA-MB-231 [9] and in the test on NCI-H460 [10] was Active. The IC50 with MCF7 [1] worked out at 3000 nM; in [6] it was 2400 nM; in the test on NCI-H460 [2], 1900 nM; with MIA PaCa-2, 2000 nM; in the test with SF-268 [3] it was 2100 nM; with WI-38 it was 3700 nM. For the same molecule, the IC50 in the test with MDA-MB-231 [11] is 3000 nM; in the test on MDA-MB-231 [4], 1400 nM; with MDA-MB-231 [12], 1500 nM; in the test with PC-3 it was 2500 nM. For the same molecule, in the test on MDA-MB-231 [13], the inhibition entry is “Active”. Moreover, the IC25 in the test on MDA-MB-231 [11] amounted to 1500 nM.
